Assay [1] in a line: Antiproliferative activity against human MCF7:WS8 cells assessed as reduction in cell viability incubated for 5 days by Hoechst 33258 dye based assay relative to control. Particulars: MCF7:WS8, 120 h. Format: functional. Summed up:
(§1)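 Cells were seeded at 5000 per well; MCF7:WS8 had been estrogen-stripped for 2 days first. Compounds were serially diluted in DMSO, with 0.01% DMSO as vehicle. The medium was removed on day 5 (MCF7:WS8) or day 7 (MCF7:5C), and cells were lysed by freezing at −80 °C overnight. DNA was measured by Hoechst 33258 fluorescence. Maximum efficacy was normalized to vehicle (0%) and no cells (100%); at least three biological replicates.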

Assay [2] in a line: Antiproliferative activity against human MCF7:5C cells assessed as reduction in cell viability incubated for 7 days by Hoechst 33258 dye based assay relative to control. It counts as functional. Particulars: 168 h. The gist of the method:
as §1

The target in assay [3] is T1, Estrogen receptor (Homo sapiens, UniProt P03372).
T1 sequence (P03372 whole entry): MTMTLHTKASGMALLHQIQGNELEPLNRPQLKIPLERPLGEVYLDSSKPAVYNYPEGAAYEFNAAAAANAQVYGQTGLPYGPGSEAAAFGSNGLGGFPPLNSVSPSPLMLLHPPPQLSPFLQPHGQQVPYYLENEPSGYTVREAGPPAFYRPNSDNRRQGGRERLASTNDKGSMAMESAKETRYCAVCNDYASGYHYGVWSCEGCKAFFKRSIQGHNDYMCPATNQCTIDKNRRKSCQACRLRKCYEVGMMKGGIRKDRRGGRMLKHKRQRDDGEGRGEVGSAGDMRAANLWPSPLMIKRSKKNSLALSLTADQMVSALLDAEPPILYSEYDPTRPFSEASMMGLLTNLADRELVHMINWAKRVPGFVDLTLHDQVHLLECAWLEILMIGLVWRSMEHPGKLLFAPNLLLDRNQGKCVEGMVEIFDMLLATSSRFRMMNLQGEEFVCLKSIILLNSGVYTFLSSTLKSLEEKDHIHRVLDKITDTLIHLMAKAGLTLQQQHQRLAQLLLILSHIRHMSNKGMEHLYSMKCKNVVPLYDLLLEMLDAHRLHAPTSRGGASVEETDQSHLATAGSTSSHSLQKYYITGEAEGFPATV
Nature of the assay: Inhibition of ERalpha in human MCF7:WS8 cells assessed as increase in degradation of ERalpha incubated for 24 hrs by In-Cell Western assay. It counts as cell-based. The gist of the method:
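MCF7:WS8 cells were estrogen-stripped for 2 days and plated at 2.5 × 10^4 per well. ERα was detected by in-cell western (H10 antibody), with signal normalized to CellTag 700.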

Another assay can be described thus: cells. Particulars: Homo sapiens, MCF7:5C, 168 h.
Assay [4] concerns the target T2, Estrogen receptor (Homo sapiens) (UniProt P03372).
T2 sequence (whole entry): T1 sequence (P03372 whole entry)
Nature of the assay: Inhibition of ERalpha in human MCF7:WS8 cells assessed as increase in degradation of ERalpha incubated for 24 hrs by In-Cell Western assay relative to control. Format: cell-based. The gist of the method: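 MCF7:WS8 cells were estrogen-stripped for 2 days and plated at 2.5 × 10^4 per well. After 48 h they were treated for 24 h. ERα was detected by in-cell western (H10 antibody), with signal normalized to CellTag 700.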

Assay [5] can be described thus: Antiproliferative activity against human MCF7:WS8 cells assessed as reduction in cell viability incubated for 5 days by Hoechst 33258 dye based assay. It counts as functional. Particulars: MCF7:WS8, 120 h. Summed up: as §1
In assay [6] the target is T1, Estrogen receptor. Nature of the assay: Antagonist activity at ERalpha in human MCF7:WS8 cells incubated for 18 hrs by dual luciferase reporter gene assay relative to control. Format: cell-based. Summed up:
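MCF7:WS8 cells were estrogen-deprived for 3 days (phenol red-free RPMI, stripped FBS), then plated and grown 24 h. They were co-transfected for 6 h with a 3×vitellogenin ERE-firefly luciferase plasmid and a pRL-TK Renilla plasmid. Compounds were given in competition with 1 nM E2 for 18 h, then dual luciferase was read.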
(In general: Reporter assays use an easily measured gene product as a stand-in for the process of interest.)

The species entered for assay [7] is Homo sapiens. Nature of the assay: Cytotoxicity against human MCF7:WS8 3D spheroid cells assessed as reduction in tumor cell viability at 10 nM incubated for 14 days by celltiter-glo 3D cell viability assay. (In general: In ATP-based viability assays light output follows the ATP content of the culture.)
The species named for assay [8] is Homo sapiens. The experiment in a line: Cytotoxicity against human MCF7:WS8 3D spheroid cells assessed as reduction in tumor spheroid size at 10 nM incubated for 14 days.
Assay [9] has as its system T47D. Nature of the assay: Cytotoxicity against human T47D 3D spheroid cells assessed as reduction in tumor cell viability at 10 nM incubated for 14 days by celltiter-glo 3D cell viability assay.
Assay [10] has as its system T47D. The experiment in a line: Cytotoxicity against human T47D 3D spheroid cells harboring D538G mutant assessed as reduction in tumor cell viability at 10 nM incubated for 14 days by celltiter-glo 3D cell viability assay.
The subject of assay [11] is T47D. Nature of the assay: Cytotoxicity against human T47D 3D spheroid cells harboring Y537S mutant assessed as reduction in tumor cell viability at 10 nM incubated for 14 days by celltiter-glo 3D cell viability assay.
Assay [12] has as its target T2, Estrogen receptor (Homo sapiens). The experiment in a line: Induction of degradation of ERalpha in human MCF7:WS8 cells at 100 nM in presence of MG-132 incubated for 24 hrs by Western blot analysis. It counts as cell-based. For orientation: Immunoblotting shows a protein as a band on a membrane.

The source made the active and inactive calls. No cut-off for these calls is given here.

Results on 20 molecules are retold here after ChEMBL document CHEMBL4354825, “Design and Synthesis of Basic Selective Estrogen Receptor Degraders for Endocrine Therapy Resistant Breast Cancer” (J Med Chem, 2019).

Take `Cc1ccccc1C(=O)c1sc2cc(O)ccc2c1Oc1ccc(OCCN2CCC2)cc1`: the Emax in [1] is 70%; in [2], 31%. Also, the IC50 on Estrogen receptor [3] was 1.91 nM; in the assay “cells” (read-out: pIC50 (converted)), 1.29 nM; in assay [5], 0.912 nM. Moreover, the Efficacy in assay [4] was 37%.
On to `Cc1ccccc1C(=O)c1sc2cc(O)ccc2c1Oc1ccc(OC2CN(CCCF)C2)cc1`, for which the IC50 against Estrogen receptor [6] was 2.1 nM; at Estrogen receptor [3] it was 2.57 nM; in the assay “cells” (read-out: pIC50 (converted)), 2.82 nM; in assay [5], 0.145 nM. The outcome in the assay listed under Homo sapiens [7] and in the assay filed under Homo sapiens [8] was Active. Further, the Emax in [1] is 67%; in assay [2], 59%. In [4], the Efficacy came to 82%.
Take `Cc1ccccc1C(=O)c1sc2cc(O)ccc2c1Oc1ccc(OCCN2CC[C@@H](CF)C2)cc1`: the results for the Emax in [1] and in assay [2] were 85% and 67%, respectively. The IC50 on Estrogen receptor [3] was 10.5 nM; in the assay “cells” (read-out: pIC50 (converted)), 0.0871 nM; in assay [5] it was 0.0126 nM. The Efficacy in assay [4] worked out at 84%.
Consider `CC/C(=C(\c1ccc(O)cc1)c1ccc(OCCN(C)C)cc1)c1ccccc1`, for which the result in the assay with T47D [9], in the assay with T47D [10] and in the assay with T47D [11] was Active.
For `Cc1ccccc1C(=O)c1sc2cc(O)ccc2c1Oc1ccc(OCCN2CC(C)C2)cc1`, the IC50 at Estrogen receptor [6] is 1.9 nM; on Estrogen receptor [3] it was 0.257 nM; in “cells” (read-out: pIC50 (converted)), 0.263 nM; in assay [5] it was 0.0417 nM. For the same molecule, the Emax in assay [1] came out at 69%; in [2], 48%. The Efficacy in assay [4] amounted to 81%.
As for `O=C(c1cccc(F)c1)c1sc2cc(O)ccc2c1Oc1ccc(OCCN2CC(CF)C2)cc1`, the values for the Emax in [1] and in assay [2] were 78% and 36%, respectively. The IC50 was 0.295 nM in “cells” (read-out: pIC50 (converted)) and 0.229 nM in assay [5].
Turning to `CCNCCc1ccc(CN(CC)c2cc(OC)ccc2[C@@H]2CCc3cc(O)ccc3C2)cc1`, the result in assay [12] was Active.
For `O=C(c1ccccc1)c1sc2cc(O)ccc2c1Oc1ccc(OC2CN(CCCF)C2)cc1`, the IC50 against Estrogen receptor [6] was 0.5 nM; on Estrogen receptor [3], 0.708 nM; in the assay “cells” (read-out: pIC50 (converted)) it was 0.162 nM; in assay [5], 0.288 nM. Besides, the Emax is 67% in [1] and 41% in [2]. The Efficacy in [4] came out at 88%.
For the molecule `Cc1cc(F)cc(C)c1C(=O)c1sc2cc(O)ccc2c1Oc1ccc(OC2CN(C3CC3)C2)cc1`, the IC50 against Estrogen receptor [6] was 11 nM; on Estrogen receptor [3], 5.89 nM; in the assay “cells” (read-out: pIC50 (converted)), 0.141 nM; in assay [5], 0.0631 nM. The Emax in assay [1] stood at 62%; in assay [2], 16%. Moreover, the Efficacy in [4] stood at 51%.
As to `Cc1cc(F)ccc1C(=O)c1sc2cc(O)ccc2c1Oc1ccc(OCCN2CC(CF)C2)cc1`, the IC50 at Estrogen receptor [6] is 2.7 nM; on Estrogen receptor [3] it was 3.63 nM; in the assay “cells” (read-out: pIC50 (converted)), 0.363 nM; in assay [5] it was 0.251 nM. In addition, the results for the Emax in [1] and in assay [2] were 77% and 52%, respectively. Further, the Efficacy in assay [4] was found to be 95%.
Take `O=C(c1ccc(F)cc1)c1sc2cc(O)ccc2c1Oc1ccc(OCCN2CC(CF)C2)cc1`: the IC50 is 28 nM against Estrogen receptor [6], 1.23 nM on Estrogen receptor [3], 0.447 nM in the assay “cells” (read-out: pIC50 (converted)) and 1.02 nM in assay [5]. Moreover, the outcome in the assay listed under Homo sapiens [7] and in the assay filed under Homo sapiens [8] was Active. Moreover, the Emax in [1] amounted to 67%; in [2], 46%. For the same molecule, the Efficacy in assay [4] worked out at 89%.
With `Cc1cc(F)ccc1C(=O)c1sc2cc(O)ccc2c1Oc1ccc(OC2CN(CCCF)C2)cc1`, the IC50 against Estrogen receptor [6] was 5.2 nM; at Estrogen receptor [3], 9.33 nM; in the assay “cells” (read-out: pIC50 (converted)) it was 0.117 nM; in assay [5] it was 0.17 nM. The Emax in assay [1] is 69%; in assay [2] it was 45%. In addition, the Efficacy in assay [4] was determined as 95%.
In the case of `O=C(c1ccccc1)c1sc2cc(O)ccc2c1Oc1ccc(OCCN2CC(CF)C2)cc1`, the IC50 is 4.3 nM on Estrogen receptor [6], 1.02 nM on Estrogen receptor [3], 0.263 nM in “cells” (read-out: pIC50 (converted)) and 0.174 nM in assay [5]. Moreover, the values for the Emax in [1] and in [2] were 64% and 48%, respectively. Besides, in assay [4], the Efficacy was 85%.
As to `Cc1cc(O)ccc1C(=O)c1sc2cc(O)ccc2c1Oc1ccc(OCCN2CC(CF)C2)cc1`, the IC50 is 14 nM against Estrogen receptor [6], 5.13 nM at Estrogen receptor [3], 0.12 nM in “cells” (read-out: pIC50 (converted)) and 0.575 nM in assay [5]. For the same molecule, the Emax was determined as 78% in [1] and 36% in assay [2]. Also, the Efficacy in assay [4] came out at 90%.
In the case of `Cc1ccccc1C(=O)c1sc2cc(O)ccc2c1Oc1ccc(OCCN2CC(CF)C2)cc1`, the IC50 is 1.5 nM on Estrogen receptor [6], 0.955 nM on Estrogen receptor [3], 0.955 nM in “cells” (read-out: pIC50 (converted)) and 1.07 nM in assay [5]. For the same molecule, the Emax worked out at 72% in [1] and 40% in assay [2]. In assay [4], the Efficacy came out at 92%.
With `O=C(c1cccc(F)c1)c1sc2cc(O)ccc2c1Oc1ccc(OC2CN(CCCF)C2)cc1`, in [1], the Emax is 70%. Further, the IC50 is 0.182 nM in the assay “cells” (read-out: pIC50 (converted)) and 0.141 nM in assay [5].
Regarding `Cc1cc(F)cc(C)c1C(=O)c1sc2cc(O)ccc2c1Oc1ccc(OCCN2CC[C@H](CF)C2)cc1`, the values for the Emax in assay [1] and in assay [2] were 70% and 42%, respectively. The IC50 was 3.02 nM on Estrogen receptor [3], 1 nM in the assay “cells” (read-out: pIC50 (converted)) and 0.407 nM in [5]. Further, the Efficacy in [4] turned out to be 42%.
In the case of `CC1=C(c2cccc(O)c2)[C@H](c2ccc(OCCN3CC(CF)C3)cc2)Oc2ccc(O)cc21`, the outcome in the assay on T47D [9], in the assay on T47D [10] and in the assay with T47D [11] was Active.
Regarding `O=C(c1ccc(O)cc1)c1sc2cc(O)ccc2c1Oc1ccc(OCCN2CC(CF)C2)cc1`, the IC50 at Estrogen receptor [6] is 64 nM; on Estrogen receptor [3], 8.13 nM; in “cells”, greater than 100 nM; in [5], 0.708 nM. Further, the Emax in assay [1] worked out at 73%. The Efficacy in assay [4] amounted to 47%.
In the case of `Cc1ccc(C(=O)c2sc3cc(O)ccc3c2Oc2ccc(OCCN3CC(CF)C3)cc2)c(C)c1`, the IC50 against Estrogen receptor [6] is 7.4 nM; at Estrogen receptor [3], 1.45 nM; in “cells” (read-out: pIC50 (converted)), 0.38 nM; in [5] it was 0.155 nM. Besides, the values for the Emax in assay [1] and in [2] were 68% and 42%, respectively. Besides, the Efficacy in [4] is 83%.
